Measured values as given in ChEMBL document CHEMBL5247578, “Effective synthesis of benzimidazoles-imidazo[1,2-a]pyrazine conjugates: A comparative study of mono-and bis-benzimidazoles for antitumor activity” (Eur J Med Chem, 2019).

Columns and labels:
[1] = system: MDA-MB-435; test: Antiproliferative activity against human MDA-MB-435 cells assessed as cell growth at 0.0000001 M incubated for 48 hrs by SRB assay relative to control; type: functional; details: dose 100 nM, read-out: Activity
[2] = system: PC-3; test: Antiproliferative activity against human PC-3 cells assessed as cell growth at 0.00000001 M incubated for 48 hrs by SRB assay relative to control; type: functional; details: dose 10 nM, read-out: Activity
[3] = system: HOP-62; test: Antiproliferative activity against human HOP-62 cells assessed as cell growth at 0.0000001 M incubated for 48 hrs by SRB assay relative to control; type: functional; details: dose 100 nM, read-out: Activity
Outline: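 NCI-60 five-dose screen (10^-4 to 10^-8 M). Cells grown in RPMI 1640 with 5% FBS and 2 mM L-glutamine, plated at 5,000-40,000 cells/well and preincubated 24 h. Drug given from DMSO stock, then 48 h at 37 °C, 5% CO2. For adherent lines, cells fixed with cold TCA, SRB-stained and read at 515 nm. Percent growth taken against time-zero and untreated control.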

[4] = system: BT-549; test: Antiproliferative activity against human BT-549 cells assessed as cell growth at 0.0000001 M incubated for 48 hrs by SRB assay relative to control; type: functional; details: dose 100 nM, read-out: Activity
Outline: (§1)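 NCI-60 five-dose screen over 10^-4–10^-8 M (10-fold dilutions). Cells grown in RPMI 1640 with 5% FBS and 2 mM L-glutamine, seeded at 5,000–40,000 cells/well and preincubated 24 h. Drug from DMSO stock, 48 h at 37 °C, 5% CO2. Adherent cells TCA-fixed and stained with 0.4% SRB; A515 read. Percent growth = (Ti−Tz)/(C−Tz)×100, or (Ti−Tz)/Tz×100 when Ti<Tz.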

[5] = system: OVCAR-3; test: Antiproliferative activity against human OVCAR-3 cells assessed as cell growth inhibition by measuring lethal concentration incubated for 48 hrs by sulforhodamine B assay; type: functional; details: read-out: LC50 (the source's name)
[6] = system: PC-3; test: Antiproliferative activity against human PC-3 cells assessed as cell growth at 0.0001 M incubated for 48 hrs by SRB assay relative to control; type: functional; details: read-out: Activity
[7] = system: SNB-19; test: Antiproliferative activity against human SNB-19 cells assessed as cell growth at 0.00000001 M incubated for 48 hrs by SRB assay relative to control; type: functional; details: dose 10 nM, read-out: Activity
[8] = system: HOP-92; test: Antiproliferative activity against human HOP-92 cells assessed as cell growth inhibition by measuring lethal concentration incubated for 48 hrs by sulforhodamine B assay; type: functional; details: read-out: LC50 (the source's name)
[9] = system: NCI-H23; test: Antiproliferative activity against human NCI-H23 cells assessed as cell growth at 0.00000001 M incubated for 48 hrs by SRB assay relative to control; type: functional; details: dose 10 nM, read-out: Activity
[10] = system: EKVX; test: Antiproliferative activity against human EKVX cells assessed as cell growth inhibition by measuring lethal concentration incubated for 48 hrs by sulforhodamine B assay; type: functional; details: read-out: LC50 (the source's name)
[11] = system: OVCAR-8; test: Antiproliferative activity against human OVCAR-8 cells assessed as cell growth at 0.000001 M incubated for 48 hrs by SRB assay relative to control; type: functional; details: read-out: Activity
[12] = system: NCI-H522; test: Antiproliferative activity against human NCI-H522 cells assessed as cell growth at 0.00000001 M incubated for 48 hrs by SRB assay relative to control; type: functional; details: dose 10 nM, read-out: Activity
[13] = system: BT-549; test: Antiproliferative activity against human BT-549 cells assessed as cell growth inhibition by measuring lethal concentration incubated for 48 hrs by sulforhodamine B assay; type: functional; details: read-out: LC50 (the source's name)
[14] = system: NCI-H23; test: Growth inhibition against human NCI-H23 cells incubated for 48 hrs by sulforhodamine B assay; type: functional
[15] = system: U-251; test: Antiproliferative activity against human U-251 cells assessed as cell growth at 0.000001 M incubated for 48 hrs by SRB assay relative to control; type: functional; details: read-out: Activity
[16] = system: 786-0; test: Antiproliferative activity against human 786-0 cells assessed as cell growth at 0.000001 M incubated for 48 hrs by SRB assay relative to control; type: functional; details: read-out: Activity; outline: as §1
[17] = system: SF-295; test: Antiproliferative activity against human SF-295 cells assessed as cell growth at 0.00000001 M incubated for 48 hrs by SRB assay relative to control; type: functional; details: dose 10 nM, read-out: Activity
[18] = system: LOX IMVI; test: Antiproliferative activity against human LOX IMVI cells assessed as cell growth at 0.000001 M incubated for 48 hrs by SRB assay relative to control; type: functional; details: read-out: Activity
[19] = system: 786-0; test: Antiproliferative activity against human 786-0 cells assessed as cell growth inhibition by measuring lethal concentration incubated for 48 hrs by sulforhodamine B assay; type: functional; details: read-out: LC50 (the source's name)
[20] = system: MCF7; test: Antiproliferative activity against human MCF7 cells assessed as cell growth at 0.0000001 M incubated for 48 hrs by SRB assay relative to control; type: functional; details: dose 100 nM, read-out: Activity
[21] = system: RPMI-8226; test: Antiproliferative activity against human RPMI-8226 cells assessed as cell growth at 0.0000001 M incubated for 48 hrs by SRB assay relative to control; type: functional; details: dose 100 nM, read-out: Activity
[22] = system: BT-549; test: Antiproliferative activity against human BT-549 cells assessed as cell growth at 0.00000001 M incubated for 48 hrs by SRB assay relative to control; type: functional; details: dose 10 nM, read-out: Activity; outline: as §1
[23] = system: CAKI-1; test: Antiproliferative activity against human CAKI-1 cells assessed as cell growth at 0.0000001 M incubated for 48 hrs by SRB assay relative to control; type: functional; details: dose 100 nM, read-out: Activity; outline: as §1
[24] = system: OVCAR-4; test: Antiproliferative activity against human OVCAR-4 cells assessed as cell growth at 0.00000001 M incubated for 48 hrs by SRB assay relative to control; type: functional; details: dose 10 nM, read-out: Activity
[25] = system: CAKI-1; test: Growth inhibition against human CAKI-1 cells incubated for 48 hrs by sulforhodamine B assay; type: functional
[26] = system: RXF 393; test: Antiproliferative activity against human RXF 393 cells assessed as cell growth at 0.00000001 M incubated for 48 hrs by SRB assay relative to control; type: functional; details: dose 10 nM, read-out: Activity
[27] = system: NCI-H522; test: Antiproliferative activity against human NCI-H522 cells assessed as cell growth at 0.0000001 M incubated for 48 hrs by SRB assay relative to control; type: functional; details: dose 100 nM, read-out: Activity
[28] = system: CCRF-CEM; test: Antiproliferative activity against human CCRF-CEM cells assessed as cell growth inhibition by measuring lethal concentration incubated for 48 hrs by sulforhodamine B assay; type: functional; details: read-out: LC50 (the source's name)
[29] = system: SK-MEL-28; test: Growth inhibition against human SK-MEL-28 cells incubated for 48 hrs by sulforhodamine B assay; type: functional
[30] = system: MOLT-4; test: Antiproliferative activity against human MOLT-4 cells assessed as cell growth at 0.000001 M incubated for 48 hrs by SRB assay relative to control; type: functional; details: read-out: Activity
[31] = system: U-251; test: Antiproliferative activity against human U-251 cells assessed as cell growth at 0.0000001 M incubated for 48 hrs by SRB assay relative to control; type: functional; details: dose 100 nM, read-out: Activity
[32] = system: MDA-MB-435; test: Antiproliferative activity against human MDA-MB-435 cells assessed as cell growth inhibition by measuring lethal concentration incubated for 48 hrs by sulforhodamine B assay; type: functional; details: read-out: LC50 (the source's name)
[33] = system: A498; test: Growth inhibition against human A498 cells assessed as total growth inhibitory concentration incubated for 48 hrs by sulforhodamine B assay; type: functional
[34] = system: OVCAR-8; test: Antiproliferative activity against human OVCAR-8 cells assessed as cell growth at 0.0001 M incubated for 48 hrs by SRB assay relative to control; type: functional; details: read-out: Activity
[35] = system: Calf thymus DNA; test: Binding affinity to calf thymus DNA assessed as quenching constant at temperature of 298 K by fluorescence spectroscopic method; type: nucleic-acid assay; details: Bos taurus

## c1ccc(Cn2cnc3ccc(-c4nc(-c5ccc6c(c5)ncn6C5CCCCC5)cn5ccnc45)cc32)cc1
[1]
  growth at 0.1 µM: 98%
[2]
  growth at 0.01 µM: 95%
[3]
  growth at 0.1 µM: 86%
[4]
  growth at 0.1 µM: 92%
[5]
  CC50: > 100 µM
[6]
  growth at 100 µM: -3%
[7]
  growth at 0.01 µM: 99%
[8]
  CC50: 5.5 µM
[9]
  growth at 0.01 µM: 94%
[10]
  CC50: > 100 µM
[11]
  growth at 1 µM: 102%
[12]
  growth at 0.01 µM: 93%
[13]
  CC50: 5.96 µM
[14]
  GI50: 1.88 µM
[15]
  growth at 1 µM: 83%
[16]
  growth at 1 µM: 46%
[17]
  growth at 0.01 µM: 91%
[18]
  growth at 1 µM: 88%
[19]
  CC50: > 100 µM
[20]
  growth at 0.1 µM: 90%
[21]
  growth at 0.1 µM: 113%
[22]
  growth at 0.01 µM: 85%
[23]
  growth at 0.1 µM: 88%
[24]
  growth at 0.01 µM: 94%
[25]
  GI50: 2.45 µM
[26]
  growth at 0.01 µM: 101%
[27]
  growth at 0.1 µM: 90%
[28]
  CC50: > 100 µM
[29]
  GI50: 2.43 µM
[30]
  growth at 1 µM: 64%
[31]
  growth at 0.1 µM: 107%
[32]
  CC50: > 100 µM
[33]
  TGI: 3.57 µM
[34]
  growth at 100 µM: -2%
[35]
  Kq: 1.19 10^12/M/s

## COc1ccc(-c2cn3ccnc3c(-c3ccc4ncn(C5CCCCC5)c4c3)n2)cc1
[1]
  growth at 0.1 µM: 92%
[2]
  growth at 0.01 µM: 96%
[3]
  growth at 0.1 µM: 93%
[4]
  growth at 0.1 µM: 88%
[5]
  CC50: > 100 µM
[6]
  growth at 100 µM: 24%
[7]
  growth at 0.01 µM: 107%
[8]
  CC50: > 100 µM
[9]
  growth at 0.01 µM: 97%
[10]
  CC50: > 100 µM
[11]
  growth at 1 µM: 92%
[12]
  growth at 0.01 µM: 88%
[13]
  CC50: > 100 µM
[14]
  GI50: 2.11 µM
[15]
  growth at 1 µM: 69%
[16]
  growth at 1 µM: 34%
[17]
  growth at 0.01 µM: 87%
[18]
  growth at 1 µM: 44%
[19]
  CC50: > 100 µM
[20]
  growth at 0.1 µM: 92%
[21]
  growth at 0.1 µM: 108%
[22]
  growth at 0.01 µM: 8%
[23]
  growth at 0.1 µM: 90%
[24]
  growth at 0.01 µM: 96%
[25]
  GI50: 0.757 µM
[26]
  growth at 0.01 µM: 102%
[27]
  growth at 0.1 µM: 87%
[28]
  CC50: > 100 µM
[29]
  GI50: 2.1 µM
[30]
  growth at 1 µM: 78%
[31]
  growth at 0.1 µM: 104%
[32]
  CC50: > 100 µM
[33]
  TGI: > 100 µM
[34]
  growth at 100 µM: 8%
[35]
  Kq: 4.65 10^12/M/s
